T cruzi repl = T. cruzi replication inhibition; AID 1885; hit rate 1.4% among 300,000; inhibition, % (test concentration not listed); T. cruzi beta-gal in NIH3T3, luminescence, 90 h;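 active = mean inhibition across valid replicates above about 55%, limit read from the data; inconclusive = mean below that limit but half or more replicates reach it; inactive = mean below it, under half of replicates reach it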;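 note: signal also drops with host cell toxicity which is not excluded here; 0% = plate median of DMSO wells and 100% = zero luminescence signal; higher percent means less beta-gal luminescence so fewer parasites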
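Read-out: Parasite load inhibition, % | Test system: Mouse NIH/3T3 fibroblasts infected with β-gal-expressing T. cruzi Tulahuen C4 | Amount: 5,000 cells/well | Medium: DMEM, 2% fetal bovine serum | Signal: GalScreen β-gal luminescence, detergent lysis, 60 min | Timing: 3 h attach, ≥90 h co-culture | Also added: Tulahuen C4 trypomastigotes, 5000/well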
WT yeast gro inh = growth inhibition of WT yeast, mitochondrial fusion screen. mitochondrial fusion phenotypic screen, WT strain. inhibition, % at 10 µM. hit rate 2.1% among 190,000. AID 1362; in the data active = inhibition above about 58%; tested in S. cerevisiae
Beta apoptosis = beta cell apoptosis inhibition | hit rate 0.8% among 300,000 | protection from apoptosis, % (no concentration beside the values) | INS-1E cytokine-induced death, ATP luminescence, 48 h; percent of positive-control rescue, neutral wells zero;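 active = Every replicate reaches about 75%, or at least half do and their mean reaches it too, limit read from the data; inconclusive = At least half of replicates reach the limit but their mean does not; inactive = Under half of replicates reach the limit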;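 note: 0% = cytokine-treated negative control wells and 100% = positive control rescue; higher means more ATP so stronger rescue from cytokine killing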
SUMO Mot1 rescue = inhibitors of SUMOylation pathway: yeast Mot1-301 growth rescue; S. cerevisiae Mot1-301 growth rescue, ATP luminescence, 38.5C; percent above DMSO median, 100 means doubled; growth rescue, % at 18.8 µM; hit rate 1% among 320,000;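 active = every valid replicate shows activation above 250% relative to neutral control wells; inactive = the rest, any valid replicate at or below 250%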;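 note: OY570 slx delta 5 strain wells were the positive control but not used for scaling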
CSC inhib = blocks cancer stem cells. cancer stem cell-like cells viability, luminescence. inhibition, % at 7.5 µM. hit rate 1.1% among 300,000. AID 2717; in the data active = inhibition above about 75%; inconclusive = no clear call, values can overlap the other calls; tested in HMLE shEcad cells
Efflux pump inh = blocks antifungal efflux pumps in multiplex yeast assay; S. cerevisiae Candida pump triplex, Nile Red efflux; hit rate 0.44% among 330,000; inhibition, % at 10 µM;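 active = plate passing quality check with inhibition over a set limit, or well fluorescence over plate mean plus 4 SD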;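 note: Nile Red retained in pooled yeast measured as flow cytometry median fluorescence; 0% = buffer negative control and 100% = Enniatin B positive control; higher means more Nile Red kept so more efflux inhibition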
An asterisk follows results filed as active; ? = inconclusive; / = no result given. A selection: hits, their analogues and other compounds. The true share with any hit is near 4.8%.

SMILES	T cruzi repl	WT yeast gro inh	Beta apoptosis	SUMO Mot1 rescue	CSC inhib	Efflux pump inh
COc1ccc(/C(C)=N/NC(=O)c2nnn(-c3nonc3N)c2CN(C)c2ccccc2)cc1	4	/	15	7	-4	0
COc1cccc(/C=C/C(=O)c2ccc(NC3=NCCCS3)cc2)c1	45	28	10	-4	-2	0
COc1ccc(NC(=O)CN(C)C(=O)CN2C(=O)NC3(CCCC3)C2=O)cc1	-3	/	3	4	/	0
O=C(COc1ccc(Br)cc1)NCC1COc2ccccc2O1 (stereo not given)	/	/	5	6	/	0
CCCCCCCSc1nnc(-c2ccccc2N)c(=O)[nH]1	-3	79*	1	-9	-4	0
Cc1ccc(NC(=O)CSc2nnc(Cc3csc(C)n3)o2)cc1	/	/	-5	-9	2	0
Cc1ccc(-c2cc(-c3ccccc3Cl)[nH]n2)c(O)c1	12	69*	19	54	112*	0
N#CC(C#N)=C1C=CC=CN1/C(=C\c1ccco1)C(=O)c1ccc(-c2ccccc2)cc1	/	-2	16	125	75*	0
CN(C)c1ccc(C(CNS(=O)(=O)c2ccc(F)c(F)c2)c2c[nH]c3ccccc23)cc1 (stereo not given)	5	74*	1	12	5	0
COc1cc(OC)nc(Oc2ccccc2C(=O)Oc2ccccc2Cl)n1	3	62*	-3	-3	-4	0
O=C(Cc1c(F)c(F)c(F)c(F)c1F)Nc1nc(-c2ccccc2)cs1	36	/	5	30	83*	0
O=C(Nc1nc2cc3c(cc2s1)OCO3)C1CC1	56*	/	19	49	2	0
O=c1c2ccccc2oc2cc(OCc3ccc(F)cc3)cc(O)c12	-8	/	-1	-11	11	0
COc1ccc(C(=O)C/C(=C\C(=O)c2ccc(C)cc2)c2ccccc2)cc1	64*	46	?	-27	/	0
O=[N+]([O-])c1c(Nc2ccc(O)cc2)cc(Cl)c2nonc12	64*	/	100*	98	91*	0
C=CCn1c(COc2ccccc2F)nnc1SCC(=O)NC(=O)NCc1ccco1	3	-11	1	4	4	0
O=C(N/N=C\c1c(O)ccc2ccccc12)c1ccc(Cn2cccn2)o1	14	5	79*	/	30	0
CCCc1cc(=O)oc2cc(C)cc(OCC(=O)O)c12	6	5	-5	-13	-16	0
COc1ccc(NC(=S)NNc2ccc([N+](=O)[O-])cc2S(=O)(=O)Nc2ccc(C)cc2C)cc1	0	10	13	-7	12	0
CC(=O)Nc1nc(-c2cccc3ccccc23)cs1	57*	/	-4	17	-9	0
O=C(/C=C/c1ccc(Br)o1)NC(c1ccccc1)c1ccccc1	50	63*	-5	2	11	0
CN1/C(=C\C(=O)Nc2cccc(Cl)c2)C(C)(C)c2ccccc21	19	78*	11	-2	43	0
CCn1c(SCC(=O)Nc2cc(C)on2)nc2c(c1=O)SCC2	-10	/	-9	-17	/	1
COc1ccc2nc(NC(=S)N(C)C)sc2c1	60*	56	17	-21	-5	0
COc1cc(S(=O)(=O)N(C)C2CCCCC2)c(C)cc1C	8	59*	/	/	/	/
SMILES	T cruzi repl	WT yeast gro inh	Beta apoptosis	SUMO Mot1 rescue	CSC inhib	Efflux pump inh
CCOC(=O)C1=C(Nc2ccccc2)CC(C)(O)C(C(=O)OCC)C1c1ccccc1 (stereo not given)	76*	28	-3	-3	17	0
COc1ccc(NC(=O)CSc2nnc3ccc(-c4ccccn4)nn23)cc1OC	8	/	-4	97	-6	0
Cc1ccc(-c2cc(C(=O)N/N=C/c3c[nH]c4ccccc34)n[nH]2)o1	-7	-3	2	-6	30	0
CN(C)CC(C)(C)CN=Cc1c(O)[nH]c2ccccc12	61*	/	-2	213	-1	0
COc1ccc(C2(C)NC(=O)N(CC(=O)NC(C)c3ccc(CC(C)C)cc3)C2=O)cc1 (stereo not given)	-5	/	0	-13	7	0
COc1ccc(S(=O)(=O)N(C)c2nc3ccccc3n3c(CC(C)C)nnc23)cc1	34	/	5	-7	-9	0
O=C(CSCc1ccccc1Cl)Nc1c[nH]c(=O)[nH]c1=O	-8	-11	1	12	-14	0
COc1ccc(-c2nc(C#N)c(NCc3cccnc3)o2)cc1OC	64*	-24	5	-1	-18	0
CCC(=O)NC(c1ccc(OC)cc1)c1cc(Cl)c2cccnc2c1O (stereo not given)	?	-3	96*	235	119*	0
CC(Nc1nc(-c2ccccc2F)nc2ccccc12)c1ccccc1 (stereo not given)	38	/	23	8	27	0
COc1ccc(OC)c(-c2cc(C(=O)Nc3c(C)nn(Cc4ccccc4)c3C)no2)c1	43	60*	18	-1	3	0
Cc1[nH]n(-c2ccccc2)c(=O)c1N=Nc1c(O)cc(S(=O)(=O)N(C)C)c2ccccc12	46	/	111*	159	-3	0
O=C(NCC(c1cccs1)N1CCOCC1)c1ccccc1NS(=O)(=O)c1ccc(Cl)c([N+](=O)[O-])c1 (stereo not given)	11	14	14	-24	10	0
CCC(O)c1nc2ccccc2n1CCc1ccccc1 (stereo not given)	-4	/	-6	1	-14	0
CNC(=O)C(=O)NCC1OCCN1S(=O)(=O)c1ccc(OC)c(OC)c1 (stereo not given)	-2	/	-6	-4	0	-1
CS(=O)(=O)N1CC(C(=O)NC2CC2)Oc2ccc(Cl)cc21 (stereo not given)	-3	6	3	-4	-2	0
CCOC(=O)C1CCN(C(c2cccnc2)c2c(NC(=O)c3ccco3)sc(C)c2C)CC1 (stereo not given)	65*	42	-6	1	0	0
Cc1ccc(Cl)cc1-n1ncc2c(NNC(=O)c3ccco3)ncnc21	-11	2	-5	348*	-2	0
COc1ccc(Nc2nc(-c3cccs3)nc3ccccc23)cc1	30	46	11	-14	78*	0
O=C(COC(=O)C1CC1)Nc1c(Cl)cccc1C(F)(F)F	-7	/	-1	26	3	0
CC(OC(=O)CCCC(=O)Nc1ccccc1)C(=O)c1ccccc1 (stereo not given)	-14	/	-7	-3	-6	0
